The results in this text go back to ChEMBL document CHEMBL1124012, “Synthesis of sulfur-containing analogues of bestatin. Inhibition of aminopeptidases by alpha-thiolbestatin analogues” (J Med Chem, 1988).

Bounds are passed on as bounds.

One assay addresses T1, Aminopeptidase N (Sus scrofa, UniProt P15145).
T1 sequence (P15145 whole entry): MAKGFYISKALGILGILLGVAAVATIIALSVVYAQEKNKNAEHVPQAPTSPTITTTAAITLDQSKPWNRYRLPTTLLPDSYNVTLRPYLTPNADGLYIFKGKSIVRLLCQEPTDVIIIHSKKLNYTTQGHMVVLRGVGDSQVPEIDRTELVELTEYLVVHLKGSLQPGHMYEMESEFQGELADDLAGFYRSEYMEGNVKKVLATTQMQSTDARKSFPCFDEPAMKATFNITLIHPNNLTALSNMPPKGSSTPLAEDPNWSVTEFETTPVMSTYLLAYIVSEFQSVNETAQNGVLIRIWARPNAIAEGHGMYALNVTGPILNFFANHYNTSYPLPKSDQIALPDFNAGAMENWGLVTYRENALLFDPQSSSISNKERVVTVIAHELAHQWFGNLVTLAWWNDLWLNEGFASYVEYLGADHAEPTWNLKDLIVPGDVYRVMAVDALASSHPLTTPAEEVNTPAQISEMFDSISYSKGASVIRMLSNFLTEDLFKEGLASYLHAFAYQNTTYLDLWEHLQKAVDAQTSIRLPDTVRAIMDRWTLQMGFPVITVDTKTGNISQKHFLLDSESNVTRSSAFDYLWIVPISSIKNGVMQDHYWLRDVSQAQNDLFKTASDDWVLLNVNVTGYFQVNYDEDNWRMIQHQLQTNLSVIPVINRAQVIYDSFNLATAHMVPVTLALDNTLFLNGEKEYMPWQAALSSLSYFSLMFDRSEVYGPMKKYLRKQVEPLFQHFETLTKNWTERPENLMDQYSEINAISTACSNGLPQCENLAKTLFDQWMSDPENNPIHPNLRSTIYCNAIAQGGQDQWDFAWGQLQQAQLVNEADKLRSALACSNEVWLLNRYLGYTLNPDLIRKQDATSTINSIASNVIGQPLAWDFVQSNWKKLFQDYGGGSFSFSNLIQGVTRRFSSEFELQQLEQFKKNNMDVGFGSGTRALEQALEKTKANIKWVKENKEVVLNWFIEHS
Put plainly: Inhibitory activity against Aminopeptidase M.

The target in a further assay is T2, Aminopeptidase B (Rattus norvegicus, UniProt O09175).
T2 sequence (O09175 whole entry): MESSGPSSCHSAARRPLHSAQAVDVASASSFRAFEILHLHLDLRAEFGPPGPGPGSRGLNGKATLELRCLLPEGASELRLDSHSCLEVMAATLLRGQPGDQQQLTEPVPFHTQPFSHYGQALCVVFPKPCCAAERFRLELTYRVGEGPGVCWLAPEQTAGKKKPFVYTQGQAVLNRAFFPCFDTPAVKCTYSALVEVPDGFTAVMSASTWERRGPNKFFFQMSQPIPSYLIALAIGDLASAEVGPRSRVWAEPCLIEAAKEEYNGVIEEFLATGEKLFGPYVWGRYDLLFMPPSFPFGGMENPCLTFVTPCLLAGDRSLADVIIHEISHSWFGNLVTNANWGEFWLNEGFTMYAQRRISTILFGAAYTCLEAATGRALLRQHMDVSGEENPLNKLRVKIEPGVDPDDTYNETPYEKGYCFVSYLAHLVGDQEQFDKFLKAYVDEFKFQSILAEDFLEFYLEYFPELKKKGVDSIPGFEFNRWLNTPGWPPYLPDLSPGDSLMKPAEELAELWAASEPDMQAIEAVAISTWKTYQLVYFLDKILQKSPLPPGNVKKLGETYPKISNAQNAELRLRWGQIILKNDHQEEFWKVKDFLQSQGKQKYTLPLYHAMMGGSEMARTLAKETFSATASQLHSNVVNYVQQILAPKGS
The assay can be described thus: Inhibitory activity against aminopeptidase B. In short, it runs like this: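 Aminopeptidase B at an estimated 4.6 nM, diluted 10-fold for tight binders, in 0.1 M PIPES pH 7.0 with 0.2 M NaCl and 1 mM DTT, 25 °C. Substrate was L-arginine p-nitroanilide, used near Km, with hydrolysis read at 405 nm. Where slow binding appeared, enzyme and inhibitor were preincubated 10–20 min before substrate was added.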

The next assay concerns the target Cytosol aminopeptidase (Homo sapiens, UniProt P28838). Put plainly: Inhibitory activity against Leucine aminopeptidase. On the set-up: species or system Streptomyces olivoreticuli. In outline:
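Cytosolic leucine aminopeptidase, converted to Zn/Mg form by 4 h at 37 °C in 10 mM HEPES pH 8.0 with 5 mM MgSO4 and 1 M KCl. Assayed at 25 °C in 0.1 M Tris pH 8.5 with 5 mM MgCl2, enzyme 5 nM (1 nM for very tight binders).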

Sequence of Cytosol aminopeptidase (P28838 whole entry): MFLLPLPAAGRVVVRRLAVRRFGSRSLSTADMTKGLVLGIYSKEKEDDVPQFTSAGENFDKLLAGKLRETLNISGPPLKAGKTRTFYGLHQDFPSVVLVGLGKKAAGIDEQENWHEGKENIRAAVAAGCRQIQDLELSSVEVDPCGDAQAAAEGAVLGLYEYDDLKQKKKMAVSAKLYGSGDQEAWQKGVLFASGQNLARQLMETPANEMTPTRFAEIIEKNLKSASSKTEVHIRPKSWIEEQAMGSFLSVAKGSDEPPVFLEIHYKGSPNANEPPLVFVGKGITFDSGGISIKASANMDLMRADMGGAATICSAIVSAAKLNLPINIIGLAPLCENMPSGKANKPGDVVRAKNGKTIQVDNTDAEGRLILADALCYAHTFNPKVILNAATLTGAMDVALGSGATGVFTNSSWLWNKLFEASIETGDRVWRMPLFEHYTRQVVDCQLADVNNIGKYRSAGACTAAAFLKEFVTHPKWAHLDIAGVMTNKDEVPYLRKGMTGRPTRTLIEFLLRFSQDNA

For `CC(C)C[C@H](NC(=O)[C@@H](S)[C@H](N)Cc1ccccc1)C(=O)O` [listing 1 of 2 here], the Ki on Aminopeptidase N worked out at 9.1 µM; on Aminopeptidase B, 0.0064 µM; on Cytosol aminopeptidase it was 1 µM.

Turning to `CC(C)C[C@H](NC(=O)[C@@H](S)[C@H](N)Cc1ccccc1)C(=O)O` [listing 2 of 2 here], the Ki came out at 4.4 µM on Aminopeptidase N, 0.0046 µM on Aminopeptidase B and 0.55 µM at Cytosol aminopeptidase.

For `CC(C)CCNC(=O)[C@@H](O)[C@H](N)Cc1ccccc1`, the Ki at Aminopeptidase N turned out to be 20 µM; on Aminopeptidase B, 39 µM; on Cytosol aminopeptidase it was 0.51 µM.

On to `CC(C)CC/N=C(\S)[C@@H](O)[C@H](N)Cc1ccccc1`, for which the results for the Ki on Aminopeptidase N, on Aminopeptidase B and on Cytosol aminopeptidase were 703 µM, greater than 1000 µM and 4.4 µM, respectively.

As for `COC(=O)C(S)[C@H](N)Cc1ccccc1` (some centres undefined), the Ki on Aminopeptidase N is 307 µM; on Aminopeptidase B it was 159 µM; on Cytosol aminopeptidase, 300 µM.

For `NCCCC[C@@H](N)CS`, the Ki on Aminopeptidase N was 0.11 µM; at Aminopeptidase B, 0.00091 µM; on Cytosol aminopeptidase, greater than 1000 µM.

With `CC(C)C[C@H](N)C(C)O` (some centres undefined), the figures for the Ki at Aminopeptidase N, on Aminopeptidase B and at Cytosol aminopeptidase were 355 µM, greater than 200 µM and 507 µM, respectively.

For the compound `COC(=O)C(O)[C@H](N)Cc1ccccc1` (some centres undefined), the Ki is 1000 µM on Aminopeptidase N, greater than 1000 µM at Aminopeptidase B and 33 µM at Cytosol aminopeptidase.

Consider `CC(C)C[C@H](/N=C(\S)[C@@H](O)[C@H](N)Cc1ccccc1)C(=O)O`, for which the Ki was 40.3 µM at Aminopeptidase N, 2.4 µM at Aminopeptidase B and 0.33 µM on Cytosol aminopeptidase.

The compound `NCCCC[C@@H](N)CO` yielded an inhibition constant Ki on Aminopeptidase B of 100 µM.

As to `CC(C)CCNC(=O)[C@H](S)[C@@H](N)Cc1ccccc1`, the figures for the Ki on Aminopeptidase N, at Aminopeptidase B and at Cytosol aminopeptidase were 32 µM, 35.7 µM and 26 µM, respectively.

As to `CC(C)CCNC(=O)[C@@H](S)[C@H](N)Cc1ccccc1`, the Ki at Aminopeptidase N is 4.9 µM; on Aminopeptidase B, 4 µM; at Cytosol aminopeptidase it was 16.7 µM.

For `CC(C)C[C@@H](N)CS`, the values for the inhibitory constant (Ki) at Aminopeptidase N, at Aminopeptidase B and on Cytosol aminopeptidase were 0.02 µM, 0.13 µM and 450 µM, respectively.

On to `CC(C)C[C@H](N)C(C)S` (some centres undefined), for which the values for the inhibitory constant (Ki) on Aminopeptidase N, on Aminopeptidase B and at Cytosol aminopeptidase were 6 µM, 7 µM and greater than 500 µM, respectively.

As for `CC(C)C[C@@H](N)CO`, the Ki on Aminopeptidase N, at Aminopeptidase B and on Cytosol aminopeptidase was greater than 1000 µM each time.

Regarding `CC(C)C[C@H](NC(=O)[C@@H](O)[C@H](N)Cc1ccccc1)C(=O)O` [UBENIMEX], the Ki on Aminopeptidase B was determined as 0.06 µM.
